Results on 28 compounds are retold here after ChEMBL document CHEMBL4118130, “Modular synthesis of new C-aryl-nucleosides and their anti-CML activity” (Bioorg Med Chem Lett, 2018).

Activity calls are given as the source filed them. No cut-off for these calls is given here. Some results are limits rather than exact numbers.

For test [1], the system named is K562. As to the kind of experiment: Cytotoxicity in drug sensitive human K562 cells assessed as reduction in cell viability at 10 uM incubated for 48 hrs by XTT assay relative to imatinib. Format: functional.
Test [2] relates to K-562R. In words: Induction of apoptosis in imatinib-resistant human K562R cells assessed as induction of caspase-3 cleavage after 24 hrs by Western blot method. Format: functional, cell-based. A digest of the protocol: (§1)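 Cell lysates were probed by western blot for procaspase 3 and for PARP, its preferred substrate, in K562-S and K562-R cells. Cleavage was scored after 6 h and 24 h of treatment.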
A general note: Immunoblotting shows a protein as a band on a membrane.

Test [3] relates to K562. In words: Induction of apoptosis in drug sensitive human K562 cells assessed as induction of PARP cleavage after 24 hrs by Western blot method. The test is classed as functional, cell-based. In short, it runs like this:
as §1

In test [4] the test system is K562. In words: Potency index, ratio of IC50 for AICAR to IC50 for test compound in drug sensitive human K562 cells assessed as reduction cell viability incubated for 48 hrs by XTT assay. The test is classed as functional.
Test [5] relates to K-562R. In words: Induction of apoptosis in imatinib-resistant human K562R cells assessed as induction of PARP cleavage after 24 hrs by Western blot method. The test is classed as functional, cell-based. A digest of the protocol: as §1
The test system of test [6] is K562. As to the kind of experiment: Induction of apoptosis in drug sensitive human K562 cells assessed as induction of caspase-3 cleavage after 6 hrs by Western blot method. Format: functional, cell-based. In short, it runs like this:
as §1

Test [7] concerns K-562R. As to the kind of experiment: Induction of apoptosis in imatinib-resistant human K562R cells assessed as induction of PARP cleavage after 6 hrs by Western blot method. The test is classed as functional, cell-based. In short, it runs like this:
as §1

Test [8] relates to K-562R. As to the kind of experiment: Cytotoxicity in imatinib-resistant human K562R cells assessed as reduction cell viability incubated for 48 hrs by XTT assay. Format: functional, cell-based. In short, it runs like this:
(§2)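 K562-S (imatinib-sensitive) or K562-R (imatinib-resistant) CML cells were exposed to a range of concentrations for 48 h. Viability was read by XTT, and the IC50 was derived from the dose-response.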
(Tetrazolium assays rely on reduction of a dye to a coloured formazan, in cell work by metabolically active cells.)

For test [9], the system named is K562. As to the kind of experiment: Induction of apoptosis in drug sensitive human K562 cells assessed as induction of PARP cleavage after 6 hrs by Western blot method. Format: functional, cell-based. In short, it runs like this:
as §1

Test [10] relates to K-562R. In words: Inhibition of autophagy in imatinib-resistant human K562R cells assessed as reduction in LC3-II accumulation by Western blot method. Format: functional, cell-based. In short, it runs like this:
(§3)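 Western blot of LC3 lipidation and cleavage, scored as conversion of LC3-I to LC3-II, in K562-S and K562-R cells. Untreated cells served as the baseline for LC3-II accumulation.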

In test [11] the test system is K562. As to the kind of experiment: Inhibition of autophagy in drug sensitive human K562 cells assessed as reduction in LC3-II accumulation by Western blot method. The test is classed as functional, cell-based. In short, it runs like this: as §3
Test [12] relates to K562. As to the kind of experiment: Induction of apoptosis in drug sensitive human K562 cells assessed as induction of caspase-3 cleavage after 24 hrs by Western blot method. Format: functional, cell-based. A digest of the protocol:
as §1

Test [13] concerns K562. As to the kind of experiment: Cytotoxicity in drug sensitive human K562 cells assessed as reduction cell viability incubated for 48 hrs by XTT assay. The test is classed as functional, cell-based. Particulars: for IC50: K562, 48 h. In short, it runs like this:
as §2

The test system of test [14] is K-562R. In words: Induction of apoptosis in imatinib-resistant human K562R cells assessed as induction of caspase-3 cleavage after 6 hrs by Western blot method. The test is classed as functional, cell-based. In short, it runs like this:
as §1

As usually defined, the IC50 is the concentration needed to halve the response being measured.

Consider `COc1ccc(-c2cccs2)cc1[C@@H]1O[C@H](CO)[C@@H](O)[C@H]1O`, for which, in the test with K562 [1], the result was Active.

Consider `COc1ccc(-c2cc3ccccc3s2)cc1[C@@H]1O[C@H](COC(C)=O)[C@@H](OC(C)=O)[C@H]1OC(C)=O`, for which the result in the test with K-562R [2], in the test on K562 [3], in the test on K-562R [5], in the test with K562 [6], in the test with K-562R [7] and in the test on K562 [9] was inactive. For the same compound, the outcome in the test with K562 [12] and in the test with K-562R [14] was inactive. Moreover, the “Ratio IC50” value in the test on K562 [4] is on record as 200. Besides, the figures for the IC50 with K-562R [8] and with K562 [13] were 2.9 µM and 4 µM, respectively. The inhibition entry in the test on K-562R [10] and in the test with K562 [11] was “Active” in each case. Besides, the Activity is >30 - 80% in the test with K562 [1] and “Dose-dependent effect” in the test on K562 [13]. `COc1ccc(-c2ccc3[nH]ccc3c2)cc1[C@@H]1O[C@H](COC(C)=O)[C@@H](OC(C)=O)[C@H]1OC(C)=O`: in the test on K562 [1], the result was Active.

For the compound `COc1ccc(C#Cc2ccc(OC)c([C@@H]3O[C@H](COC(C)=O)[C@@H](OC(C)=O)[C@H]3OC(C)=O)c2)cc1`, in the test with K562 [1], the Activity was >30%. For the compound `COc1ccc(C#Cc2ccc(C)cc2)cc1[C@@H]1O[C@H](COC(C)=O)[C@@H](OC(C)=O)[C@H]1OC(C)=O`, in the test with K562 [1], the outcome was Active. As for `COc1ccc(C#Cc2ccsc2)cc1[C@@H]1O[C@H](CO)[C@@H](O)[C@H]1O`, the outcome in the test with K562 [1] was Active. Regarding `COc1ccc(-c2cccn2C)cc1[C@@H]1O[C@H](COC(C)=O)[C@@H](OC(C)=O)[C@H]1OC(C)=O`, the outcome with K562 [1] was Active. Turning to `COc1ccc(-c2ccc(C)cc2)cc1[C@@H]1O[C@H](CO)[C@@H](O)[C@H]1O`, in the test on K562 [1], the outcome was Active. For `COc1ccc(-c2ccc(C)cc2)cc1[C@@H]1O[C@H](COC(C)=O)[C@@H](OC(C)=O)[C@H]1OC(C)=O`, in the test on K562 [1], the result was Active. On to `COc1ccc(C#Cc2ccc(F)cc2)cc1[C@@H]1O[C@H](CO)[C@@H](O)[C@H]1O`, for which the outcome with K562 [1] was Active. As to `COc1ccc(-c2ccc3[nH]ccc3c2)cc1[C@@H]1O[C@H](CO)[C@@H](O)[C@H]1O`, the outcome in the test on K562 [1] was Active. For the compound `COc1ccc(-c2ccccc2)cc1[C@@H]1O[C@H](COC(C)=O)[C@@H](OC(C)=O)[C@H]1OC(C)=O`, the result in the test on K562 [1] was Active. With `COc1ccc(-c2cc3ccccc3s2)cc1[C@@H]1O[C@H](CO)[C@@H](O)[C@H]1O`, in the test on K562 [1], the Activity is listed as 16%.

For the compound `NC(=O)c1ncn([C@@H]2O[C@H](CO)[C@@H](O)[C@H]2O)c1N` [ACADESINE], the IC50 with K-562R [8] came to 800 µM. Take `COc1ccc(C#Cc2ccc(C)cc2)cc1[C@@H]1O[C@H](CO)[C@@H](O)[C@H]1O`: the result in the test on K562 [1] was Active. In the case of `COc1ccc(-c2cccs2)cc1[C@@H]1O[C@H](COC(C)=O)[C@@H](OC(C)=O)[C@H]1OC(C)=O`, the Activity in the test with K562 [1] was >30%. In the case of `COc1ccc(C#Cc2ccsc2)cc1[C@@H]1O[C@H](COC(C)=O)[C@@H](OC(C)=O)[C@H]1OC(C)=O`, the outcome in the test with K562 [1] was inactive. As to `COc1ccc(-c2ccco2)cc1[C@@H]1O[C@H](COC(C)=O)[C@@H](OC(C)=O)[C@H]1OC(C)=O`, the outcome with K562 [1] was Active. Consider `COc1ccc(C#Cc2ccc(OC)c([C@@H]3O[C@H](CO)[C@@H](O)[C@H]3O)c2)cc1`, for which the outcome in the test with K562 [1] was Active.

`COc1ccc(-c2cccc3ccccc23)cc1[C@@H]1O[C@H](CO)[C@@H](O)[C@H]1O`: the result with K562 [1] was Active. Still for that read-out and setting: as for `COc1ccc(-c2cccn2C)cc1[C@@H]1O[C@H](CO)[C@@H](O)[C@H]1O`, the entry is “Active”; as for `COc1ccc(-c2ccco2)cc1[C@@H]1O[C@H](CO)[C@@H](O)[C@H]1O`, “Active”; as for `COc1ccc(-c2ccccc2)cc1[C@@H]1O[C@H](CO)[C@@H](O)[C@H]1O`, “Active”. With `Cc1ccc(NC(=O)c2ccc(CN3CCN(C)CC3)cc2)cc1Nc1nccc(-c2cccnc2)n1` [IMATINIB], the concentration for half-maximal inhibition (IC50) was > 50 µM in the test on K-562R [8] and 1.1 µM in the test with K562 [13]. Regarding `COc1ccc(C#Cc2ccccc2)cc1[C@@H]1O[C@H](CO)[C@@H](O)[C@H]1O`, the result with K562 [1] was Active. Consider `COc1ccc(-c2cccc3ccccc23)cc1[C@@H]1O[C@H](COC(C)=O)[C@@H](OC(C)=O)[C@H]1OC(C)=O`, for which, in the test with K562 [1], the Activity is listed as >30%. For the compound `COc1ccc(C#Cc2ccc(F)cc2)cc1[C@@H]1O[C@H](COC(C)=O)[C@@H](OC(C)=O)[C@H]1OC(C)=O`, the result with K562 [1] was Active. On to `COc1ccc(C#Cc2ccccc2)cc1[C@@H]1O[C@H](COC(C)=O)[C@@H](OC(C)=O)[C@H]1OC(C)=O`, for which, in the test with K562 [1], the result was inactive.
